Assay results as given in ChEMBL document CHEMBL1240399.

Key:
[1] = substrate: CC(C)(O/N=C(\C(=O)N[C@@H]1C(=O)N2C(C(=O)[O-])=C(C[n+]3ccccc3)CS[C@H]12)c1csc(N)n1)C(=O)O; assay: (§1) Activity of Pseudomonas aeruginosa GES-13 beta lactamase assessed as hydrolysis by spectrometry
Summary of the method: (§2)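 GES-13 expressed in E. coli(pB-ges13), released by sonication in 20 mM Tris pH 8.0, purified by Q-Sepharose (0–1 M NaCl gradient) then S-Sepharose after dialysis against 20 mM MES pH 6.0 (eluted 400–500 mM NaCl); >95% pure by SDS-PAGE. Hydrolysis of penicillin G, nitrocefin, cephalothin, cefotaxime, ceftazidime, aztreonam and imipenem followed spectrophotometrically; kinetic parameters derived.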

[2] = substrate: CC1(C)S[C@@H]2[C@H](NC(=O)Cc3ccccc3)C(=O)N2[C@H]1C(=O)O; assay: as §1; summary of the method: as §2
[3] = substrate: CO/N=C(\C(=O)N[C@@H]1C(=O)N2C(C(=O)O)=C(COC(C)=O)CS[C@H]12)c1csc(N)n1; assay: as §1; summary of the method: as §2
[4] = substrate: C[C@@H](O)[C@H]1C(=O)N2C(C(=O)O)=C(SCCNC=N)C[C@H]12; assay: as §1; summary of the method: as §2
[5] = substrate: C[C@H]1[C@H](NC(=O)/C(=N\OC(C)(C)C(=O)O)c2csc(N)n2)C(=O)N1S(=O)(=O)O; assay: as §1; summary of the method: as §2
[6] = substrate: O=C(Cc1cccs1)N[C@@H]1C(=O)N2C(C(=O)O)=C(/C=C/c3ccc([N+](=O)[O-])cc3[N+](=O)[O-])CS[C@H]12; assay: as §1; summary of the method: as §2
[7] = substrate: CC(=O)OCC1=C(C(=O)O)N2C(=O)[C@@H](NC(=O)Cc3cccs3)[C@H]2SC1; assay: (§3) Ratio of Kcat/Km for Pseudomonas aeruginosa GES-13 beta lactamase assessed as hydrolysis by spectrometry; summary of the method: as §2
[8] = substrate: CC(C)(O/N=C(\C(=O)N[C@@H]1C(=O)N2C(C(=O)[O-])=C(C[n+]3ccccc3)CS[C@H]12)c1csc(N)n1)C(=O)O; assay: as §3; summary of the method: as §2
[9] = substrate: CC1(C)S[C@@H]2[C@H](NC(=O)Cc3ccccc3)C(=O)N2[C@H]1C(=O)O; assay: as §3; summary of the method: as §2
[10] = substrate: CO/N=C(\C(=O)N[C@@H]1C(=O)N2C(C(=O)O)=C(COC(C)=O)CS[C@H]12)c1csc(N)n1; assay: as §3; summary of the method: as §2
[11] = substrate: C[C@H]1[C@H](NC(=O)/C(=N\OC(C)(C)C(=O)O)c2csc(N)n2)C(=O)N1S(=O)(=O)O; assay: as §3; summary of the method: as §2
[12] = substrate: O=C(Cc1cccs1)N[C@@H]1C(=O)N2C(C(=O)O)=C(/C=C/c3ccc([N+](=O)[O-])cc3[N+](=O)[O-])CS[C@H]12; assay: as §3; summary of the method: as §2

B1: Beta-lactamase GES-13 (Pseudomonas aeruginosa), D1MIX9 (protein)
chain: MRFIHALLLAGIAHSAYASEKLTFKTDLEKLEREKAAQIGVAIVDPQGEIVAGHRMAQRFAMCSTFKFPLAALVFERIDSGTERGDRKLSYGPDMIVKWSPATERFLASGHMTVLEAAQAAVQLSDNGATNLLLREIGGPAAMTQYFRKIGDSVSRLDRKEPEMNDNTPGDLRDTTTPIAMARTVAKVLYGGALTSTSTHTIERWLIGNQTGDATLRAGFPKDWVVGEKTGTCANGGRNDIGFFKAQERDYAVAVYTTAPKLSAVERDELVASVGQVITQLILSTDK
Work on B1 yielded a Km [1] of 229 µM, a kcat [1] of 30.4 s⁻¹ and a Km [2] of 139 µM. It also gave a kcat [2] of 13.5 s⁻¹, a Km [3] of 63 µM and a kcat [3] of 69 s⁻¹. It also gave a kcat [4] of under 0.01 s⁻¹, a Km [5] of 405 µM and a kcat [5] of 35.6 s⁻¹. It also gave a Km [6] of 197 µM, a kcat [6] of 29.3 s⁻¹ and a kcat/Km [7] of 100000 M⁻¹ s⁻¹. The kcat/Km [8] was 130000 M⁻¹ s⁻¹, the kcat/Km [9] was 100000 M⁻¹ s⁻¹ and the kcat/Km [10] was 1.09e+06 M⁻¹ s⁻¹. The kcat/Km [11] was 90000 M⁻¹ s⁻¹ and the kcat/Km [12] was 150000 M⁻¹ s⁻¹.
